# In the RNAGym collection of RNA variant scans (doi:10.1038/s41586-018-0170-7):
# B1: tRNA (parent)
# chain: GUUCCGUUGGCGUAAUGGUAACGCGUCUCCCUCCUAAGGAGAAGACUGCGGGUUCGAGUCCCGUACGGAACG
# Variants of: B1
# Experiment: yeast fitness, log relative to wild type (ln ratio); higher = fitter; tRNA-Arg(CCU), competitive growth, 37 C, 1 M NaCl
# In short: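 Two independent transformations put a combinatorial tRNA-Arg(CCU) variant library on a HIS3 centromeric plasmid into BY4742 lacking the chromosomal gene. Pools were grown in SC-HIS at 30 °C for 4 generations, then in SC-HIS 1M NaCl at 37 °C for ~6.5 generations (~26.5 h), with three outputs taken per input. Fitness compares a genotype's generations with the wild type's as a natural log ratio. Those generations are OD-scaled log2 output/input frequencies, inverse-variance weighted across replicates, from 125 bp paired-end Illumina counts.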
row,Variant,yeast fitness (ln)
1,G1A U2G C71U,-0.218
2,U2G C46U C66U A69G C71U,-0.209
3,G1A G6U C46U C66U,-0.0919
4,G6A C27U A70G C71U,-0.291
5,G1A U2C A43C A69G A70G C71U,-0.0094
6,G1A U2G G6A C27U C46U C66U A69G A70U C71U,-0.542
7,G1A U2C G6A A43C C46U A69G A70U,-0.0463
8,G1A U2C G6A C66U,-0.121
9,G1A U2G G6U A43C C66U A69G A70G C71U,-0.368
10,G1A A43C C46U A70G C71U,-0.032
11,G1A G6A C46U A70U C71U,-0.0983
12,G1A U2C A43C C66A A69G A70G C71U,-0.238
13,U2G G6U C27U A43C C66U A69G A70G C71U,-0.51
14,U2C C66A A69G A70G,-0.0883
15,U2G G6U C27U C66A A69G A70U,-0.0809
16,U2C A43C C46U C66A A70U,-0.0333
17,U2G G6U C27U A43C C66A A69G A70G C71U,-0.371
18,G1A G6U C66A A69G A70U C71U,-0.432
19,U2G G6U C27U A43C C66U A69G A70U C71U,-0.411
20,U2G G6A A43C C46U C66U A70G C71U,-0.149
21,G1A U2G C27U A43C C46U C66A,-0.106
22,G1A U2G C46U C66A A69G A70U C71U,-0.385
23,G1A U2G G6U C66U A70U,-0.211
24,U2C A43C C46U A70U,-0.0182

row,Variant,yeast fitness (ln)
1,U2C G6A C27U C46U C66A C71U,-0.101
2,C27U A43C C66A C71U,-0.275
3,C27U C46U C66U A69G A70G C71U,-0.166
4,U2G A69G A70U C71U,-0.25
5,A43C C66U A69G A70U,-0.224
6,U2C G6U A43C C46U C66U C71U,-0.242
7,U2C G6U C27U C66U A70U C71U,-0.35
8,C27U C66U A69G C71U,-0.313
9,U2C C27U C46U C66A A70G C71U,-0.181
10,G6U C46U C66A A70U,0.00243
11,G1A U2C A43C A70U,-0.108
12,G1A C27U A43C C46U C66A A70G,-0.248
13,U2G G6U C27U A43C C46U C66A,-0.0517
14,U2G G6U C27U C66U A69G,-0.275
15,U2C A43C C46U C66A A69G A70G,-0.15
16,U2C C27U A43C C46U C66A A69G A70G C71U,-0.15
17,G1A A43C C46U C66U A69G A70G C71U,-0.263
18,G1A G6U C46U C66A A69G C71U,-0.041
19,U2C G6U C27U C46U C66A A69G A70G C71U,-0.0348
20,G1A U2G G6U C66U A69G C71U,-0.375
21,G1A C46U C66U A70U C71U,-0.214
22,U2C G6U C27U A43C C46U C66A C71U,-0.17
23,U2C G6U C46U C66U A69G A70G C71U,-0.1
24,U2G A43C C66A A70G C71U,-0.237

row,Variant,yeast fitness (ln)
1,G1A U2C G6U C27U C46U C66A A70U,-0.0687
2,U2C G6U C27U C46U C66U A70U,-0.132
3,U2G C27U C46U A70G,-0.0813
4,G1A G6U C66U A69G A70U C71U,-0.525
5,G1A U2G A43C C66U A70U,-0.185
6,G1A U2G A43C C46U C66U A70U,-0.141
7,U2G G6U C46U A70U,-0.0198
8,U2C G6A A43C C46U C66A C71U,-0.127
9,G1A A43C C66U C71U,-0.289
10,U2C G6U A43C A69G C71U,-0.255
11,U2C G6A C66U A69G A70U,-0.222
12,C66U A69G A70U,-0.0858
13,U2G C27U C66U A69G A70U C71U,-0.433
14,U2C C27U A43C A69G C71U,-0.144
15,U2C C27U A43C C46U C66U C71U,-0.174
16,G1A A43C C46U A69G A70U,-0.0688
17,G1A A43C C46U A69G A70G,-0.104
18,A43C C46U C66A A69G A70G C71U,-0.103
19,U2G G6U C27U A43C C46U A69G A70G C71U,-0.33
20,G6A C27U C66A A69G A70U C71U,-0.0879
21,G1A U2G G6U A43C C66U A69G A70U C71U,-0.4
22,U2G G6U C27U A43C C46U C66U A70G C71U,-0.315
23,G1A U2G G6A A43C C46U C66A A70G,-0.26
24,G1A C27U A43C C46U C66A A69G A70U,-0.352

row,Variant,yeast fitness (ln)
1,G1A U2G G6U C27U C46U,-0.217
2,G1A U2G A43C C46U A69G A70U C71U,-0.29
3,U2C G6A C27U C66U A69G A70U C71U,-0.386
4,G1A C27U C66U A69G A70U C71U,-0.364
5,G1A U2G G6A A43C C46U C66A A69G A70U C71U,-0.286
6,U2G C27U A43C C46U A69G A70U,-0.0275
7,U2G G6A C46U C66U A69G,-0.163
8,G1A U2G G6A C27U A70G C71U,-0.336
9,G1A G6U A43C C46U C66U,-0.286
10,G6A C27U C46U C66U,-0.0122
11,G1A A43C C46U C66A A70G,-0.113
12,U2C G6U C27U A43C C66U A70U,-0.156
13,G1A C27U A43C C46U A69G C71U,-0.109
14,U2G G6A C27U C66U A70G,-0.227
15,U2C C27U A43C C46U C66A A69G A70U,-0.263
16,U2C G6U C27U C46U C66A A69G A70U,-0.114
17,G1A U2C G6A C46U C66U A70U C71U,-0.0901
18,G1A G6A C27U A43C C46U A70G,-0.285
19,G1A G6A C27U A43C C46U A70U,-0.201
20,G1A U2G C46U C66A A70G,-0.152
21,G1A U2G G6A A43C C46U C66U A70G C71U,-0.266
22,U2C A43C C46U C66A A69G A70G C71U,-0.097
23,G1A A43C C46U C66U C71U,-0.247
24,G6U C46U C66A A69G C71U,-0.0515

row,Variant,yeast fitness (ln)
1,U2C A43C C46U C66U A70G C71U,-0.152
2,U2C G6U C27U A70G,-0.185
3,G1A U2C G6U C27U A43C C46U C66A A70U,-0.0771
4,G1A G6U C27U A43C C46U C66U A69G A70U C71U,-0.565
5,C27U C46U C66A,-0.0465
6,U2C A43C C66U A70G C71U,-0.346
7,C66U A69G A70G C71U,-0.106
8,G1A U2G C66A A70G C71U,-0.191
9,G6A C46U C71U,-0.359
10,G1A G6U A43C A69G A70G C71U,-0.398
11,G1A U2G C27U A69G A70G C71U,-0.241
12,U2G C27U A43C C66U A70U C71U,-0.333
13,U2C C27U A43C C46U C66U A69G A70U C71U,-0.46
14,U2C G6A A43C C46U A70G,-0.0922
15,U2G G6A A43C C66U A70G C71U,-0.186
16,G1A G6U C27U A43C C46U C66A A69G A70G C71U,-0.359
17,G1A G6A C27U C46U C66U A69G C71U,-0.132
18,G6A C46U C66A A69G A70U,-0.178
19,C27U C46U A70G,-0.029
20,G1A U2G,-0.0263
21,U2C G6U C46U A70U,-0.0445
22,G1A C27U A43C C66A A69G A70G C71U,-0.427
23,U2G C27U C66A A69G A70G,-0.15
24,G1A U2G G6A C27U A43C C66A A69G A70G C71U,-0.351

row,Variant,yeast fitness (ln)
1,U2G G6A C27U C66U A69G A70G,-0.243
2,U2G A43C A69G C71U,-0.163
3,U2C G6U C27U A43C A69G A70G C71U,-0.281
4,C27U A43C C46U C66A,-0.0786
5,G6U C27U C46U C66U A69G A70G C71U,-0.321
6,G1A G6A C66U,-0.113
7,U2G C27U C66U,-0.0998
8,G1A G6U C27U A43C C46U C66A A69G A70U C71U,-0.426
9,G1A U2G G6A C66U A70G C71U,-0.578
10,U2G C27U A43C C46U C66A A70G C71U,-0.162
11,U2C G6A C27U C46U C66U A69G A70G,-0.0335
12,U2C G6A A70U,-0.0455
13,G6A C27U C46U C71U,-0.176
14,A43C C46U C66U A70G,-0.0608
15,U2G G6U C27U A43C C66A A70G C71U,-0.253
16,G1A G6A C27U A43C C66U A70U C71U,-0.381
17,G1A G6A C27U A43C C46U A69G A70U,-0.259
18,G6U C27U A43C C66A A69G A70U,-0.282
19,U2G C27U C46U A69G A70G,-0.355
20,U2C G6A C66U A69G A70G C71U,-0.0248
21,G1A G6U C27U C46U C66U A69G A70U,-0.454
22,G1A U2C G6A C66A A70G C71U,-0.127
23,U2C G6U C46U C66U A69G A70G,-0.066
24,U2C G6U A43C C66U A70G,-0.279

row,Variant,yeast fitness (ln)
1,G1A G6A C27U C46U C66U C71U,-0.0279
2,U2G G6A C27U A69G A70G,-0.193
3,G1A U2C G6U C66A A69G A70G,-0.126
4,A43C C46U A70G C71U,-0.168
5,G1A G6A C66A A69G A70G C71U,-0.194
6,G1A A43C C46U C66U A70U C71U,-0.323
7,G1A C27U C46U A69G A70G C71U,-0.16
8,G1A U2G C46U C66U A69G A70G C71U,-0.195
9,G1A U2G C66U A70U C71U,-0.486
10,G1A U2G G6A A43C C66U A70U C71U,-0.443
11,G6A C27U C46U C66U A69G,-0.0373
12,U2G G6A A43C A70G C71U,-0.18
13,G1A U2G A43C C66U A69G A70G,-0.328
14,G1A U2C G6U A43C C46U A69G A70G C71U,-0.124
15,G1A U2G G6U A43C C46U C66U A69G A70G,-0.365
16,G6U C27U C66U A69G A70U,-0.329
17,G1A U2G G6U C27U C66U A70U,-0.386
18,G1A U2G G6U C27U C66U A70G,-0.357
19,U2G G6A C27U A43C C46U A69G A70G C71U,-0.297
20,G1A G6A A43C C46U C66U A70G C71U,-0.338
21,U2G G6A C27U C46U C66A A69G A70G C71U,-0.251
22,G1A G6U C27U A43C C46U C66A A69G A70G,-0.432
23,G1A G6U,-0.0886
